The target in assay [1] is Toll-like receptor 1/2 (Mus musculus) (UniProt Q9QUN7+Q9EPQ1). Kind of assay: Agonist activity at TLR1/TLR2 in wild type C57BL/6J mouse macrophages assessed as stimulation of TNF alpha release measured for 4 hrs by ELISA based assay relative to diprovocim-1. As to conditions: Macrophage, filed as agonist. Format: cell-based. Set-up: Activity: concentration or dose not given beside the values. The procedure, abridged: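 Thioglycolate-elicited peritoneal macrophages from wild type C57BL/6J mice, harvested by PBS lavage 4 d after i.p. 4% thioglycolate. Cultured in DMEM/10% FBS at 37 °C, 5% CO2, seeded at 1 × 10⁵ cells/well and exposed to graded compound concentrations for 4 h, with final DMSO ≤0.5% held constant. LPS served as positive control. Supernatant mouse TNF-α was read by ELISA. EC50 from duplicate means.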

For another assay, the target named is Toll-like receptor 1/2 (Homo sapiens, UniProt O60603+Q15399). Kind of assay: Agonist activity at TLR1/TLR2 in human THP-1 derived macrophages assessed as stimulation of TNF alpha release measured for 4 hrs by ELISA based assay relative to diprovocim-1. Format: cell-based. Set-up: Activity: concentration or dose not given beside the values. Summed up: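 THP-1 cells differentiated with 100 nM PMA in RPMI/10% FBS for 24 h, washed, then rested 24 h in fresh medium. Seeded at 0.5 × 10⁵ cells/well and exposed to graded compound concentrations for 4 h, with final DMSO held at 0.1%. LPS served as positive control and DMSO as negative control. Supernatant human TNF-α was read by ELISA. EC50 from duplicate means.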
Background: In an ELISA, binding on a coated surface is turned into a signal by an enzyme label.

`N#CCC(=O)OCCCCCCCCCCCCNC(=O)[C@@H]1CN(C(=O)c2ccc(C(=O)N3C[C@@H](C(=O)N[C@H]4C[C@@H]4c4ccccc4)[C@H](C(=O)N[C@H]4C[C@@H]4c4ccccc4)C3)cc2)C[C@H]1C(=O)N[C@H]1C[C@@H]1c1ccccc1`: the figures for the Activity (in assay [1]; at Toll-like receptor 1/2 (filed as agonist)) were 120% and 130%, respectively.
In the same order, the values of `CC(C)(C)OC(=O)NCC(=O)NCC(=O)OCCCCCCCCCCCCNC(=O)[C@@H]1CN(C(=O)c2ccc(C(=O)N3C[C@@H](C(=O)N[C@H]4C[C@@H]4c4ccccc4)[C@H](C(=O)N[C@H]4C[C@@H]4c4ccccc4)C3)cc2)C[C@H]1C(=O)N[C@H]1C[C@@H]1c1ccccc1` are 110% and 110%.
The matching figures for `O=C(CNC(=O)c1ccc(C(=O)O)cc1)OCCCCCCCCCCCCNC(=O)[C@@H]1CN(C(=O)c2ccc(C(=O)N3C[C@@H](C(=O)N[C@H]4C[C@@H]4c4ccccc4)[C@H](C(=O)N[C@H]4C[C@@H]4c4ccccc4)C3)cc2)C[C@H]1C(=O)N[C@H]1C[C@@H]1c1ccccc1`: 60% and 100%.
In the same order, the values of `[N-]=[N+]=NCC(=O)OCCCCCCCCCCCCNC(=O)[C@@H]1CN(C(=O)c2ccc(C(=O)N3C[C@@H](C(=O)N[C@H]4C[C@@H]4c4ccccc4)[C@H](C(=O)N[C@H]4C[C@@H]4c4ccccc4)C3)cc2)C[C@H]1C(=O)N[C@H]1C[C@@H]1c1ccccc1` are 120% and 100%.
For `CC(C)(C)Oc1ccc(C(=O)OCCCCCCCCCCCCNC(=O)[C@@H]2CN(C(=O)c3ccc(C(=O)N4C[C@@H](C(=O)N[C@H]5C[C@@H]5c5ccccc5)[C@H](C(=O)N[C@H]5C[C@@H]5c5ccccc5)C4)cc3)C[C@H]2C(=O)N[C@H]2C[C@@H]2c2ccccc2)cc1`, the Activity in assay [1] is 150%; at Toll-like receptor 1/2, below 50%.
As to `CN(C)CC(=O)OCCCCCCCCCCCCNC(=O)[C@@H]1CN(C(=O)c2ccc(C(=O)N3C[C@@H](C(=O)N[C@H]4C[C@@H]4c4ccccc4)[C@H](C(=O)N[C@H]4C[C@@H]4c4ccccc4)C3)cc2)C[C@H]1C(=O)N[C@H]1C[C@@H]1c1ccccc1`, the values for the Activity (in assay [1]; on Toll-like receptor 1/2 (filed as agonist)) were 140% and 100%, respectively.
As to `CC(C)(C)C(=O)NCC(=O)OCCCCCCCCCCCCNC(=O)[C@@H]1CN(C(=O)c2ccc(C(=O)N3C[C@@H](C(=O)N[C@H]4C[C@@H]4c4ccccc4)[C@H](C(=O)N[C@H]4C[C@@H]4c4ccccc4)C3)cc2)C[C@H]1C(=O)N[C@H]1C[C@@H]1c1ccccc1`, the Activity (in assay [1]; at Toll-like receptor 1/2 (filed as agonist)) was 110% throughout.
Consider `O=C(NCCCCCCCCc1ccc(O)cc1)[C@@H]1CN(C(=O)c2ccc(C(=O)N3C[C@@H](C(=O)N[C@H]4C[C@@H]4c4ccccc4)[C@H](C(=O)N[C@H]4C[C@@H]4c4ccccc4)C3)cc2)C[C@H]1C(=O)N[C@H]1C[C@@H]1c1ccccc1`, for which the results for the Activity (in assay [1]; at Toll-like receptor 1/2 (filed as agonist)) were 380% and 90%, respectively.
Regarding `CC(C)(C)OC(=O)Nc1ccc(C(=O)OCCCCCCCCCCCCNC(=O)[C@@H]2CN(C(=O)c3ccc(C(=O)N4C[C@@H](C(=O)N[C@H]5C[C@@H]5c5ccccc5)[C@H](C(=O)N[C@H]5C[C@@H]5c5ccccc5)C4)cc3)C[C@H]2C(=O)N[C@H]2C[C@@H]2c2ccccc2)cc1`, the Activity was 540% in assay [1] and 90% at Toll-like receptor 1/2 (filed as agonist).
In the same order, the values of `CSCC[C@H](NC(=O)OC(C)(C)C)C(=O)OCCCCCCCCCCCCNC(=O)[C@@H]1CN(C(=O)c2ccc(C(=O)N3C[C@@H](C(=O)N[C@H]4C[C@@H]4c4ccccc4)[C@H](C(=O)N[C@H]4C[C@@H]4c4ccccc4)C3)cc2)C[C@H]1C(=O)N[C@H]1C[C@@H]1c1ccccc1` are 150% and 100%.
On to `O=C(CNC(=O)OCc1ccccc1)OCCCCCCCCCCCCNC(=O)[C@@H]1CN(C(=O)c2ccc(C(=O)N3C[C@@H](C(=O)N[C@H]4C[C@@H]4c4ccccc4)[C@H](C(=O)N[C@H]4C[C@@H]4c4ccccc4)C3)cc2)C[C@H]1C(=O)N[C@H]1C[C@@H]1c1ccccc1`, for which the values for the Activity (in assay [1]; at Toll-like receptor 1/2 (filed as agonist)) were 410% and 100%, respectively.
The matching figures for `O=C(O)c1ccc(C(=O)NCCOCCCCCCCCCCCCNC(=O)[C@@H]2CN(C(=O)c3ccc(C(=O)N4C[C@@H](C(=O)N[C@H]5C[C@@H]5c5ccccc5)[C@H](C(=O)N[C@H]5C[C@@H]5c5ccccc5)C4)cc3)C[C@H]2C(=O)N[C@H]2C[C@@H]2c2ccccc2)cc1`: 50% and 100%.
Turning to `O=C(O)c1ccc(C(=O)OCCCCCCCCCCCCNC(=O)[C@@H]2CN(C(=O)c3ccc(C(=O)N4C[C@@H](C(=O)N[C@H]5C[C@@H]5c5ccccc5)[C@H](C(=O)N[C@H]5C[C@@H]5c5ccccc5)C4)cc3)C[C@H]2C(=O)N[C@H]2C[C@@H]2c2ccccc2)cc1`, the Activity in assay [1] was determined as 120%; on Toll-like receptor 1/2 (filed as agonist) it was 100%.
In the same order, the values of `O=C(CO)OCCCCCCCCCCCCNC(=O)[C@@H]1CN(C(=O)c2ccc(C(=O)N3C[C@@H](C(=O)N[C@H]4C[C@@H]4c4ccccc4)[C@H](C(=O)N[C@H]4C[C@@H]4c4ccccc4)C3)cc2)C[C@H]1C(=O)N[C@H]1C[C@@H]1c1ccccc1` are 140% and 100%.
The matching figures for `O=C(COCc1ccccc1)OCCCCCCCCCCCCNC(=O)[C@@H]1CN(C(=O)c2ccc(C(=O)N3C[C@@H](C(=O)N[C@H]4C[C@@H]4c4ccccc4)[C@H](C(=O)N[C@H]4C[C@@H]4c4ccccc4)C3)cc2)C[C@H]1C(=O)N[C@H]1C[C@@H]1c1ccccc1`: 220% and 130%.
For `Nc1ccc(COCCCCCCCCCCCCNC(=O)[C@@H]2CN(C(=O)c3ccc(C(=O)N4C[C@@H](C(=O)N[C@H]5C[C@@H]5c5ccccc5)[C@H](C(=O)N[C@H]5C[C@@H]5c5ccccc5)C4)cc3)C[C@H]2C(=O)N[C@H]2C[C@@H]2c2ccccc2)cc1`, the Activity was found to be 130% in assay [1] and 90% on Toll-like receptor 1/2 (filed as agonist).
Regarding `O=C(OCCCCCCCCCCCCNC(=O)[C@@H]1CN(C(=O)c2ccc(C(=O)N3C[C@@H](C(=O)N[C@H]4C[C@@H]4c4ccccc4)[C@H](C(=O)N[C@H]4C[C@@H]4c4ccccc4)C3)cc2)C[C@H]1C(=O)N[C@H]1C[C@@H]1c1ccccc1)c1ccc(O)cc1`, the Activity in assay [1] came to 540%; at Toll-like receptor 1/2 (filed as agonist) it was 100%.
The matching figures for `O=C(O)CCCCCCCCCCCNC(=O)[C@@H]1CN(C(=O)c2ccc(C(=O)N3C[C@@H](C(=O)N[C@H]4C[C@@H]4c4ccccc4)[C@H](C(=O)N[C@H]4C[C@@H]4c4ccccc4)C3)cc2)C[C@H]1C(=O)N[C@H]1C[C@@H]1c1ccccc1`: 110% and 100%.
`NCC(=O)OCCCCCCCCCCCCNC(=O)[C@@H]1CN(C(=O)c2ccc(C(=O)N3C[C@@H](C(=O)N[C@H]4C[C@@H]4c4ccccc4)[C@H](C(=O)N[C@H]4C[C@@H]4c4ccccc4)C3)cc2)C[C@H]1C(=O)N[C@H]1C[C@@H]1c1ccccc1`: the Activity (in assay [1]; on Toll-like receptor 1/2 (filed as agonist)) was 100% throughout.
Regarding `O=C(NCCCCCCCCCCCCO)[C@@H]1CN(C(=O)c2ccc(C(=O)N3C[C@@H](C(=O)N[C@H]4C[C@@H]4c4ccccc4)[C@H](C(=O)N[C@H]4C[C@@H]4c4ccccc4)C3)cc2)C[C@H]1C(=O)N[C@H]1C[C@@H]1c1ccccc1`, the Activity worked out at 110% in assay [1] and 90% on Toll-like receptor 1/2 (filed as agonist).
As for `CC(C)(C)OC(=O)NC1(C(=O)OCCCCCCCCCCCCNC(=O)[C@@H]2CN(C(=O)c3ccc(C(=O)N4C[C@@H](C(=O)N[C@H]5C[C@@H]5c5ccccc5)[C@H](C(=O)N[C@H]5C[C@@H]5c5ccccc5)C4)cc3)C[C@H]2C(=O)N[C@H]2C[C@@H]2c2ccccc2)CC1`, the Activity came to 220% in assay [1] and 100% at Toll-like receptor 1/2 (filed as agonist).
On to `CNC(=O)CCCCCCCCCCCNC(=O)[C@@H]1CN(C(=O)c2ccc(C(=O)N3C[C@@H](C(=O)N[C@H]4C[C@@H]4c4ccccc4)[C@H](C(=O)N[C@H]4C[C@@H]4c4ccccc4)C3)cc2)C[C@H]1C(=O)N[C@H]1C[C@@H]1c1ccccc1`, for which the Activity in assay [1] came to 150%; at Toll-like receptor 1/2 (filed as agonist), 120%.
The matching figures for `COC(=O)NCC(=O)OCCCCCCCCCCCCNC(=O)[C@@H]1CN(C(=O)c2ccc(C(=O)N3C[C@@H](C(=O)N[C@H]4C[C@@H]4c4ccccc4)[C@H](C(=O)N[C@H]4C[C@@H]4c4ccccc4)C3)cc2)C[C@H]1C(=O)N[C@H]1C[C@@H]1c1ccccc1`: 120% and 100%.
The matching figures for `NCCCCCCCCCCCCNC(=O)[C@@H]1CN(C(=O)c2ccc(C(=O)N3C[C@@H](C(=O)N[C@H]4C[C@@H]4c4ccccc4)[C@H](C(=O)N[C@H]4C[C@@H]4c4ccccc4)C3)cc2)C[C@H]1C(=O)N[C@H]1C[C@@H]1c1ccccc1`: 130% and 140%.
As to `CC(C)(C)OC(=O)N[C@@H](Cc1ccccc1)C(=O)OCCCCCCCCCCCCNC(=O)[C@@H]1CN(C(=O)c2ccc(C(=O)N3C[C@@H](C(=O)N[C@H]4C[C@@H]4c4ccccc4)[C@H](C(=O)N[C@H]4C[C@@H]4c4ccccc4)C3)cc2)C[C@H]1C(=O)N[C@H]1C[C@@H]1c1ccccc1`, the Activity came to 220% in assay [1] and 100% on Toll-like receptor 1/2 (filed as agonist).
As for `CC(C)[C@H](NC(=O)OC(C)(C)C)C(=O)OCCCCCCCCCCCCNC(=O)[C@@H]1CN(C(=O)c2ccc(C(=O)N3C[C@@H](C(=O)N[C@H]4C[C@@H]4c4ccccc4)[C@H](C(=O)N[C@H]4C[C@@H]4c4ccccc4)C3)cc2)C[C@H]1C(=O)N[C@H]1C[C@@H]1c1ccccc1`, the Activity was 180% in assay [1] and 100% at Toll-like receptor 1/2 (filed as agonist).
Turning to `O=C(CNC(=O)C(F)(F)F)OCCCCCCCCCCCCNC(=O)[C@@H]1CN(C(=O)c2ccc(C(=O)N3C[C@@H](C(=O)N[C@H]4C[C@@H]4c4ccccc4)[C@H](C(=O)N[C@H]4C[C@@H]4c4ccccc4)C3)cc2)C[C@H]1C(=O)N[C@H]1C[C@@H]1c1ccccc1`, the Activity (in assay [1]; at Toll-like receptor 1/2 (filed as agonist)) was 100% in each case.
